Source: ChEMBL document CHEMBL3616437, “Thiazole compounds with activity against Cryptococcus gattii and Cryptococcus neoformans in vitro” (Eur J Med Chem, 2015)
In brackets after ≈: the same amount, converted by molar mass.

Experiments:
[1] = tested on: Cryptococcus gattii species complex; assay: Antifungal activity against Cryptococcus gattii LMM818 after 48 to 72 hrs by broth microdilution method; assay type: functional, Cryptococcus bacillisporus
In short: (§1)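 CLSI M27-A3 broth microdilution in RPMI with L-glutamine, buffered to pH 7.0 with 0.165 M MOPS. Colonies grown twice on SDA, 48 h at 35°C. Inoculum set to 70% transmittance at 530 nm, then diluted to 1-5 x10^3 cells/mL. Test agents dissolved in DMSO, serially diluted, tested at 0.1 to 62.5 µM. Plates held at 35°C for 48-72 h. MIC is the lowest concentration giving an optically clear well, read visually against drug-free growth controls.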

[2] = tested on: Cryptococcus gattii species complex; assay: Antifungal activity against Cryptococcus gattii L27/01 after 48 to 72 hrs by broth microdilution method; assay type: functional, Cryptococcus bacillisporus; in short: as §1
[3] = tested on: Cryptococcus gattii species complex; assay: Antifungal activity against Cryptococcus gattii 1913ER after 48 to 72 hrs by broth microdilution method; assay type: functional, Cryptococcus bacillisporus; in short: as §1
Cryptococcus neoformans [4] = assay: Antifungal activity against Cryptococcus neoformans 28JF after 48 to 72 hrs by broth microdilution method; assay type: functional
In short: (§2)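 CLSI M27-A3 broth microdilution. Isolates subcultured twice on SDA, 48 h at 35°C. Saline suspension adjusted to 70% transmittance at 530 nm, then diluted to 1-5 x10^3 cells/mL in RPMI with L-glutamine, 0.165 M MOPS, pH 7.0. Compounds in DMSO, tested at […]. 35°C for 48-72 h. MIC read visually as the lowest concentration giving an optically clear well.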

[5] = tested on: Cryptococcus gattii species complex; assay: Antifungal activity against Cryptococcus gattii 135L/03 after 48 to 72 hrs by broth microdilution method; assay type: functional, Cryptococcus bacillisporus; in short: as §1
Cryptococcus neoformans [6] = assay: Antifungal activity against Cryptococcus neoformans ATCC 62066 after 48 to 72 hrs by broth microdilution method; assay type: functional
[7] = tested on: Cryptococcus gattii species complex; assay: Antifungal activity against Cryptococcus gattii L28/02 after 48 to 72 hrs by broth microdilution method; assay type: functional, Cryptococcus bacillisporus; in short: as §1
Cryptococcus neoformans [8] = assay: Antifungal activity against Cryptococcus neoformans ATCC 24067 after 48 to 72 hrs by broth microdilution method; assay type: functional; in short: as §2
[9] = tested on: Cryptococcus gattii species complex; assay: Antifungal activity against Cryptococcus gattii 196L/03 after 48 to 72 hrs by broth microdilution method; assay type: functional, Cryptococcus bacillisporus; in short: as §1
Cryptococcus neoformans [10] = assay: Antifungal activity against Cryptococcus neoformans WP after 48 to 72 hrs by broth microdilution method; assay type: functional; in short: as §2
Vero = assay: Cytotoxicity against African green monkey Vero cells assessed as cell viability measured after 48 hrs by MTT assay; assay type: cell-based; conditions: Chlorocebus sabaeus
In short: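 VERO cells in D-MEM with 5% FBS, used up to 20 passages. Seeded 1 x 10^4 cells/well, pre-incubated 24 h at 37°C. Exposed 48 h at 37°C, 5% CO2, to eight nonserial dilutions from 100 to 0.0128 µM, with 0.5% DMSO control. MTT reduction read-out, corrected for background and blank. IC50 reported as median with 95% CI. Triplicate, two independent experiments.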

[11] = tested on: Cryptococcus gattii species complex; assay: Antifungal activity against Cryptococcus gattii 23/10993 after 48 to 72 hrs by broth microdilution method; assay type: functional, Cryptococcus bacillisporus; in short: as §1
[12] = Selectivity index, ratio of IC50 for African green monkey Vero cells to MIC for Cryptococcus neoformans ATCC 24067; assay type: toxicity, cell-based
[13] = Cytotoxicity against C57BL/6 mouse peritoneal macrophages assessed as cell viability measured after 48 hrs by MTT assay; assay type: cell-based; conditions: C57BL/6, Peritoneal macrophage cell
In short: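 Thioglycollate-elicited peritoneal macrophages from male C57BL/6 mice, 6–8 weeks old, in RPMI with 10% FBS. Seeded 1 x 10^5 cells/well, pre-incubated 24 h at 37°C. Exposed 48 h at 37°C, 5% CO2, to eight nonserial dilutions from 100 to 0.0128 µM, with 0.5% DMSO control. MTT read-out, % inhibition versus DMSO control. IC50 reported as median with 95% CI. Triplicate, two independent experiments.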

Cryptococcus neoformans [14] = assay: Antifungal activity against Cryptococcus neoformans CN31 after 48 to 72 hrs by broth microdilution method; assay type: functional; in short: as §2
[15] = tested on: Cryptococcus bacillisporus; assay: Antifungal activity against Cryptococcus gattii ATCC 32608 after 48 to 72 hrs by broth microdilution method; assay type: functional; in short: as §1
[16] = tested on: Cryptococcus gattii species complex; assay: Antifungal activity against Cryptococcus gattii L24/01 after 48 to 72 hrs by broth microdilution method; assay type: functional, Cryptococcus bacillisporus; in short: as §1
Cryptococcus neoformans [17] = assay: Antifungal activity against Cryptococcus neoformans F10 after 48 to 72 hrs by broth microdilution method; assay type: functional; in short: as §2
[18] = Selectivity index, ratio of IC50 for C57BL/6 mouse peritoneal macrophages to MIC for Cryptococcus neoformans ATCC 24067
In short: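 SI = IC50/MIC. Thioglycollate-elicited peritoneal macrophages from C57BL/6 mice are seeded at 1 x 10^5/well. They are exposed for 48 h at 37°C to eight concentrations from 100 to 0.0128 µM. Viability read by MTT versus 0.5% DMSO control, triplicate in two experiments.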

Cryptococcus neoformans [19] = assay: Antifungal activity against Cryptococcus neoformans VM-MCMMPI after 48 to 72 hrs by broth microdilution method; assay type: functional; in short: as §2
[20] = tested on: Cryptococcus gattii species complex; assay: Antifungal activity against Cryptococcus gattii ICB181 after 48 to 72 hrs by broth microdilution method; assay type: functional, Cryptococcus bacillisporus; in short: as §1
Cryptococcus neoformans [21] = assay: Antifungal activity against Cryptococcus neoformans LMM820 after 48 to 72 hrs by broth microdilution method; assay type: functional; in short: as §2
[22] = tested on: Cryptococcus gattii species complex; assay: Antifungal activity against Cryptococcus gattii 547/OTTI-97-PI-10 after 48 to 72 hrs by broth microdilution method; assay type: functional, Cryptococcus bacillisporus; in short: as §1
Cryptococcus neoformans [23] = assay: Antifungal activity against Cryptococcus neoformans 5396 after 48 to 72 hrs by broth microdilution method; assay type: functional; in short: as §2
Cryptococcus neoformans [24] = assay: Antifungal activity against Cryptococcus neoformans 96806 after 48 to 72 hrs by broth microdilution method; assay type: functional; in short: as §2
Cryptococcus neoformans [25] = assay: Antifungal activity against Cryptococcus neoformans ATCC 28957 after 48 to 72 hrs by broth microdilution method; assay type: functional; in short: as §2
Cryptococcus neoformans [26] = assay: Antifungal activity against Cryptococcus neoformans 27JF after 48 to 72 hrs by broth microdilution method; assay type: functional; in short: as §2

OC(Cn1cncn1)(Cn1cncn1)c1ccc(F)cc1F [FLUCONAZOLE]
MFC [1]: > 62.5 µM
MIC [1]: 20.8 µM (≈ 6.37 µg/mL)
MFC [2]: > 62.5 µM
MIC [2]: 41.7 µM (≈ 12.8 µg/mL)
MFC [3]: > 62.5 µM
MIC [3]: 13 µM (≈ 3.98 µg/mL)
MFC (Cryptococcus neoformans [4]): > 62.6 µM
MIC (Cryptococcus neoformans [4]): 7.8 µM (≈ 2.39 µg/mL)
MFC [5]: 31.3 µM (≈ 9.59 µg/mL)
MIC [5]: 7.8 µM (≈ 2.39 µg/mL)
MFC (Cryptococcus neoformans [6]): > 62.5 µM
MIC (Cryptococcus neoformans [6]): 13 µM (≈ 3.98 µg/mL)
MFC [7]: > 62.5 µM
MIC [7]: 26 µM (≈ 7.96 µg/mL)
MIC (Cryptococcus neoformans [8]): 7.8 µM (≈ 2.39 µg/mL)
MFC [9]: > 62.5 µM
MIC [9]: 26 µM (≈ 7.96 µg/mL)
MFC (Cryptococcus neoformans [10]): > 62.5 µM
MIC (Cryptococcus neoformans [10]): 15.6 µM (≈ 4.78 µg/mL)
IC50 (Vero): > 100 µM
MFC [11]: > 62.5 µM
MIC [11]: 13 µM (≈ 3.98 µg/mL)
selectivity ratio [12]: 15.7
IC50 [13]: > 100 µM
MFC (Cryptococcus neoformans [14]): 31.2 µM (≈ 9.57 µg/mL)
MIC (Cryptococcus neoformans [14]): 6.5 µM (≈ 1.99 µg/mL)
MFC [15]: 62.5 µM (≈ 19.1 µg/mL)
MIC [15]: 13 µM (≈ 3.98 µg/mL)
MFC [16]: > 62.5 µM
MIC [16]: 13 µM (≈ 3.98 µg/mL)
MFC (Cryptococcus neoformans [17]): > 62.5 µM
MIC (Cryptococcus neoformans [17]): 10.4 µM (≈ 3.19 µg/mL)
Ratio [18]: 15.74
MFC (Cryptococcus neoformans [19]): 15.6 µM (≈ 4.78 µg/mL)
MIC (Cryptococcus neoformans [19]): 11.7 µM (≈ 3.58 µg/mL)
MFC [20]: 62.5 µM (≈ 19.1 µg/mL)
MIC [20]: 10.4 µM (≈ 3.19 µg/mL)
MFC (Cryptococcus neoformans [21]): 62.5 µM (≈ 19.1 µg/mL)
MIC (Cryptococcus neoformans [21]): 13 µM (≈ 3.98 µg/mL)
MFC [22]: > 62.5 µM
MIC [22]: 13 µM (≈ 3.98 µg/mL)
MFC (Cryptococcus neoformans [23]): 62.5 µM (≈ 19.1 µg/mL)
MIC (Cryptococcus neoformans [23]): 23.4 µM (≈ 7.17 µg/mL)
MFC (Cryptococcus neoformans [24]): > 62.5 µM
MIC (Cryptococcus neoformans [24]): 31.2 µM (≈ 9.56 µg/mL)
MFC (Cryptococcus neoformans [25]): 62.5 µM (≈ 19.1 µg/mL)
MIC (Cryptococcus neoformans [25]): 3.2 µM (≈ 0.98 µg/mL)
MFC (Cryptococcus neoformans [26]): > 62.5 µM
MIC (Cryptococcus neoformans [26]): 10.4 µM (≈ 3.19 µg/mL)

C[C@@H]1[C@H](O)[C@@H](C)/C=C/C=C/C=C/C=C/C=C/C=C/C=C/[C@H](O[C@@H]2O[C@H](C)[C@@H](O)[C@H](N)[C@@H]2O)C[C@@H]2O[C@](O)(C[C@@H](O)C[C@@H](O)[C@H](O)CC[C@@H](O)C[C@@H](O)CC(=O)O[C@H]1C)C[C@H](O)[C@H]2C(=O)O [AMPHOTERICIN B]
MFC [1]: 0.2 µM (≈ 0.185 µg/mL)
MIC [1]: 0.14 µM (≈ 0.129 µg/mL)
MFC [2]: 0.1 µM (≈ 0.0924 µg/mL)
MIC [2]: 0.08 µM (≈ 0.0739 µg/mL)
MFC [3]: 0.1 µM (≈ 0.0924 µg/mL)
MIC [3]: 0.08 µM (≈ 0.0739 µg/mL)
MFC (Cryptococcus neoformans [4]): 0.22 µM (≈ 0.203 µg/mL)
MIC (Cryptococcus neoformans [4]): 0.11 µM (≈ 0.102 µg/mL)
MFC [5]: 0.5 µM (≈ 0.462 µg/mL)
MIC [5]: 0.14 µM (≈ 0.129 µg/mL)
MFC (Cryptococcus neoformans [6]): 0.22 µM (≈ 0.203 µg/mL)
MIC (Cryptococcus neoformans [6]): 0.03 µM (≈ 0.0277 µg/mL)
MFC [7]: 0.1 µM (≈ 0.0924 µg/mL)
MIC [7]: 0.08 µM (≈ 0.0739 µg/mL)
MIC (Cryptococcus neoformans [8]): 0.09 µM (≈ 0.0832 µg/mL)
MFC [9]: 0.2 µM (≈ 0.185 µg/mL)
MIC [9]: 0.04 µM (≈ 0.037 µg/mL)
MFC (Cryptococcus neoformans [10]): 0.22 µM (≈ 0.203 µg/mL)
MIC (Cryptococcus neoformans [10]): 0.09 µM (≈ 0.0832 µg/mL)
IC50 (Vero): > 100 µM
MFC [11]: 0.1 µM (≈ 0.0924 µg/mL)
MIC [11]: 0.08 µM (≈ 0.0739 µg/mL)
selectivity ratio [12]: 206
IC50 [13]: 53.4 µM
MFC (Cryptococcus neoformans [14]): 0.45 µM (≈ 0.416 µg/mL)
MIC (Cryptococcus neoformans [14]): 0.08 µM (≈ 0.0739 µg/mL)
MFC [15]: 0.9 µM (≈ 0.832 µg/mL)
MIC [15]: 0.14 µM (≈ 0.129 µg/mL)
MFC [16]: 0.1 µM (≈ 0.0924 µg/mL)
MIC [16]: 0.04 µM (≈ 0.037 µg/mL)
MFC (Cryptococcus neoformans [17]): 0.11 µM (≈ 0.102 µg/mL)
MIC (Cryptococcus neoformans [17]): 0.06 µM (≈ 0.0554 µg/mL)
Ratio [18]: 109.81
MFC (Cryptococcus neoformans [19]): 0.22 µM (≈ 0.203 µg/mL)
MIC (Cryptococcus neoformans [19]): 0.07 µM (≈ 0.0647 µg/mL)
MFC [20]: 0.9 µM (≈ 0.832 µg/mL)
MIC [20]: 0.12 µM (≈ 0.111 µg/mL)
MFC (Cryptococcus neoformans [21]): 0.22 µM (≈ 0.203 µg/mL)
MIC (Cryptococcus neoformans [21]): 0.06 µM (≈ 0.0554 µg/mL)
MFC [22]: 0.1 µM (≈ 0.0924 µg/mL)
MIC [22]: 0.04 µM (≈ 0.037 µg/mL)
MFC (Cryptococcus neoformans [23]): 0.11 µM (≈ 0.102 µg/mL)
MIC (Cryptococcus neoformans [23]): 0.06 µM (≈ 0.0554 µg/mL)
MFC (Cryptococcus neoformans [24]): 0.45 µM (≈ 0.416 µg/mL)
MIC (Cryptococcus neoformans [24]): 0.09 µM (≈ 0.0832 µg/mL)
MFC (Cryptococcus neoformans [25]): 0.22 µM (≈ 0.203 µg/mL)
MIC (Cryptococcus neoformans [25]): 0.04 µM (≈ 0.037 µg/mL)
MFC (Cryptococcus neoformans [26]): 0.45 µM (≈ 0.416 µg/mL)
MIC (Cryptococcus neoformans [26]): 0.07 µM (≈ 0.0647 µg/mL)
